Test results as given in the array DNA melting data of Ke et al. (doi:10.1101/2024.01.08.574731).

Tests used:
[1] = folding enthalpy; higher = less favourable; fluorescence melt of hairpins on a sequencing array, two-state fit; details: sodium 0.088 M
Procedure, shortened: (§1)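 Bootstrapped two-state fits yielded melting temperature and folding enthalpy for library hairpins. Cy3 fluorescence, with annealed Cy3 and quencher oligos, was imaged on a sequenced MiSeq flow cell in 50 mM Na-HEPES pH 8.0, 25 mM NaCl in 2.5 °C steps up to 60 °C, and normalised to pre-quench Cy3 and to control constructs. Four replicates were combined by inverse variance, and fitted temperatures were raised by 9.35 °C to match UV melts.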

[2] = melting temperature; fluorescence melt of hairpins on a sequencing array, two-state fit, raised by 9.35 °C to match UV melts; details: sodium 0.088 M
Procedure, shortened: as §1

| Sequence | folding enthalpy [1] | Tm [2] |
| --- | --- | --- |
| GGAGGGACGAAAGTCTCC (((..(((....)))))) | -13.4 kcal/mol | 39.2 °C |
| GTCCTCGAAAGAGGCGAC ((((((....)))..))) | -17 kcal/mol | 50.9 °C |
| GCATGAGGAAACTCATGC (((((((....))))))) | -40.3 kcal/mol | 65.3 °C |
| GATCGTGTTCACGATC ((((((....)))))) | -44.2 kcal/mol | 58.8 °C |
| GGCCAGCGAAAGCTGCC (((.(((....)))))) | -16 kcal/mol | 60 °C |
| GGCTCCGAAAGGATCGCC ((((((....)))..))) | -21.7 kcal/mol | 47.2 °C |
| GGAGCCGAAAGGCACTCC ((((((....)))..))) | -11.1 kcal/mol | 39.9 °C |
| GGTGACGGAAACGTCATC (.(((((....))))).) | -38.2 kcal/mol | 54.1 °C |
| GGCGCTCGAAAGAGGGCC (((.(((....))).))) | -39.6 kcal/mol | 68.4 °C |
| GGTTTTCGAAAGAATACC (((.(((....))).))) | -30.8 kcal/mol | 42.3 °C |
| GGATCACGAAAGTGTTCC (((.(((....))).))) | -34.3 kcal/mol | 50.8 °C |
| GGCTTTGGAAACGAAGTC (.(((.(....).))).) | -14.7 kcal/mol | 34.7 °C |
| GGTCATGAAAATGACC ((((((....)))))) | -38 kcal/mol | 59.5 °C |
| GCATTTCGAAAGAATGC (((.(((....)))))) | -30.5 kcal/mol | 45.5 °C |
| GTTGTTCGAAAGAAAAAC (((.(((....))).))) | -29.1 kcal/mol | 34.9 °C |
| GCTGGTCGAAAGACTAGC (((.(((....))).))) | -43.2 kcal/mol | 57.6 °C |
| GCGTGCGGAAACACACGC (((((.(....).))))) | -40.2 kcal/mol | 58.5 °C |
| CGTTTCGGAAACGACACG (((.(((....))).))) | -29.6 kcal/mol | 44.8 °C |
| GATCGAGCATTCGATC ((((((....)))))) | -42.6 kcal/mol | 58.2 °C |
| GATCAAATCTTTGATC ((((((....)))))) | -30.3 kcal/mol | 47.7 °C |
| GAGTGAGGAAACTCGTTC ((..(((....)))..)) | -11.8 kcal/mol | 27.6 °C |
| GTCGTGGGAAACCATGGC (.(.(((....))).).) | -25.6 kcal/mol | 40.6 °C |
| GAACGGCGAAAGCCTTTC (((.(((....))).))) | -18 kcal/mol | 39.7 °C |

| Sequence | folding enthalpy [1] | Tm [2] |
| --- | --- | --- |
| GCGTAGGGAAACCCACAC (.((.((....)).)).) | -10.6 kcal/mol | 21.3 °C |
| CAACCAGAAATGGTTG ((((((....)))))) | -29.4 kcal/mol | 53.1 °C |
| GCCGCAGGAAACTGTGGC (((.(((....))).))) | -39.4 kcal/mol | 60.3 °C |
| GATGGCCGAAAGGCAATC (((.(((....))).))) | -20.9 kcal/mol | 57.3 °C |
| GGCCCCGGAAACGAGGCC ((((.((....)).)))) | -38.4 kcal/mol | 57.5 °C |
| GTCGGAGGAAACTCTGAC (((.(((....))).))) | -45.4 kcal/mol | 50 °C |
| GCGTGAAGACGC ((((....)))) | -23 kcal/mol | 58.3 °C |
| GCGCGGCGAAAGCCTGGC ((..(((....)))..)) | -15.3 kcal/mol | 47.9 °C |
| GATCCGTCACGGATC ((((((...)))))) | -34.7 kcal/mol | 60.6 °C |
| GTTAGCGAAAGCTACAAC ((((((....)))..))) | -8.63 kcal/mol | 30.4 °C |
| GCGTGTGCACGC ((((....)))) | -29.9 kcal/mol | 57.2 °C |
| GTTCAGCGAAAGCTAAC (((.(((....)))))) | -13.8 kcal/mol | 36.4 °C |
| GGTAACGAAAGTTCAACC ((((((....)))..))) | -11 kcal/mol | 27.7 °C |
| GGTGTCGAAAGACGAACC ((((((....)))..))) | -18.8 kcal/mol | 40.9 °C |
| GATCAGTGTACTGATC ((((((....)))))) | -33.1 kcal/mol | 59.1 °C |
| GCAGGGCGAAAGCACAGC ((.(.((....)).).)) | -20.6 kcal/mol | 56.8 °C |
| GATCTATATATAGATC ((((((....)))))) | -46.8 kcal/mol | 46.4 °C |
| GAGTCAGGAAACTAACTC ((((.((....)).)))) | -12.4 kcal/mol | 25.4 °C |
| GCGGCCAACCGC ((((....)))) | -21.6 kcal/mol | 56.2 °C |
| GGCCTCGAAAGAGGGGCC ((((((....)))..))) | -23 kcal/mol | 54.9 °C |
| GGGCCCGAAAGGGAGCCC ((((((....)))..))) | -23.8 kcal/mol | 62.3 °C |
| GGAGGACGAAAGTCTCC (((.(((....)))))) | -22.6 kcal/mol | 50.5 °C |
| GATCTCGTCGGAGATC ((((((....)))))) | -43.5 kcal/mol | 54.5 °C |
